From PubChem
Mdm2 MdmX PPI = disrupts the human Mdm2-MdmX interaction. O15151+Q00987. SaOS-2 split-luciferase Mdm2/MdmX complementation, luminescence. inhibition, % at 8 µM. 330,000 tested, 3% active;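 active = inhibition of at least 50% at 8 µM in the primary screen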
Target sequence (O15151 whole entry, looked up): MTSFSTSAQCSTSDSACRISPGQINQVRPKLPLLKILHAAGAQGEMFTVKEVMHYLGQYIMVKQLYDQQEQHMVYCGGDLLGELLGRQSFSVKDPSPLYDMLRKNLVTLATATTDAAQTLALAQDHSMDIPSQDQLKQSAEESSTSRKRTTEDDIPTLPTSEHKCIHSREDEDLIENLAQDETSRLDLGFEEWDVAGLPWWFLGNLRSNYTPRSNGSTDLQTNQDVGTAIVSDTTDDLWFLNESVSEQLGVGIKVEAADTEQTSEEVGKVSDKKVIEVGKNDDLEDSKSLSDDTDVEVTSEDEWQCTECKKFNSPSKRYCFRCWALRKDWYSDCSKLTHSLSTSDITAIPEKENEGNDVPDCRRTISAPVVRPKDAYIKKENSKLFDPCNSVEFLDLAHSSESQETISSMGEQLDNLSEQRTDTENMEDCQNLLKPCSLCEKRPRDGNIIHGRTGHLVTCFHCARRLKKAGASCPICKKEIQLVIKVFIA
Target sequence (Q00987 whole entry, looked up): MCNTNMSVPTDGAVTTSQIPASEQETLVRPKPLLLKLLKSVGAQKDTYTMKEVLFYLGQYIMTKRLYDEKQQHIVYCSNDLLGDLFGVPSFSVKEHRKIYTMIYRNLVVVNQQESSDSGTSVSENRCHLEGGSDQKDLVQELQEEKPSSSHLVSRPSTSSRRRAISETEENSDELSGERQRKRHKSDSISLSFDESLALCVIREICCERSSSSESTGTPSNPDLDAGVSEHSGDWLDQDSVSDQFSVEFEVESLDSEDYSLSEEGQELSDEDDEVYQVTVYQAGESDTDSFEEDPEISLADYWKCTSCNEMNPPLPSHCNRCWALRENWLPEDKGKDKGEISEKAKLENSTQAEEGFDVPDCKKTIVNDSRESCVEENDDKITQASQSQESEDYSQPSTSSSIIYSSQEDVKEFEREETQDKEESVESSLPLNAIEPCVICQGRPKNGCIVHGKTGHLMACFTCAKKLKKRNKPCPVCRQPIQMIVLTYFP
CSC inhib = cancer stem cell inhibition; cancer stem cell-like cells viability, luminescence; 300,000 tested, 1.1% active; inhibition, % at 7.5 µM; in the data active = inhibition above about 75%; inconclusive = no clear call, values can overlap the other calls; tested in HMLE shEcad cells
T cruzi repl = T. cruzi replication inhibition; T. cruzi beta-gal in NIH3T3, luminescence, 90 h; inhibition, % (test concentration not listed); 300,000 tested, 1.4% active;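 active = mean inhibition across valid replicates above about 55%, limit read from the data; inconclusive = mean below that limit but half or more replicates reach it; inactive = mean below it, under half of replicates reach it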;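 also: signal also drops with host cell toxicity which is not excluded here; higher percent means less beta-gal luminescence so fewer parasites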
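System: Mouse NIH/3T3 fibroblasts infected with β-gal-expressing T. cruzi Tulahuen C4 | Quantity: NIH/3T3 cells, 5,000 per well | Reagent: 5000 reporter trypomastigotes per well | Dosing: Compound pinned at 50 nL/well, DMSO | Schedule: 3 h host attachment, then at least 90 h co-culture | Detection: GalScreen luminescence, 60 min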
Beta apoptosis = blocks beta cell apoptosis; INS-1E cytokine-induced death, ATP luminescence, 48 h; percent of positive-control rescue, neutral wells zero; protection from apoptosis, % (test concentration not listed); 300,000 tested, 0.8% active;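 active = Every replicate reaches about 75%, or at least half do and their mean reaches it too, limit read from the data; inconclusive = At least half of replicates reach the limit but their mean does not; inactive = Under half of replicates reach the limit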;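 also: higher means more ATP so stronger rescue from cytokine killing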
Calb FLC = C. albicans growth modulation with fluconazole; C. albicans CaCi-2 (fluconazole-resistant clinical isolate) + fluconazole, Alamar Blue growth, 48 h; growth inhibition, % (concentration not given with the values); 300,000 tested, 0.57% active; AID 1979;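 active = growth inhibition above about 58% in most replicates, limit read from the data, passing the limit was not always enough; inconclusive = exactly half the replicates above a set limit; inactive = most replicates below a set limit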;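 also: all wells also contain fluconazole at 8 µg/ml as a sub-toxic cotreatment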
SKKanGAS inh = blocks kanamycin growth of S. pyogenes SKKanGAS strain; BacTiter-Glo, 6 h; inhibition, % at 7.5 µM; 300,000 tested, 1.3% active;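 active = mean replicate score, as percent of positive control median, at least 50; inconclusive = mean below 50 but one replicate at or above 50; inactive = mean and every replicate below 50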;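 also: strain carries kanamycin resistance gene driven by streptokinase promoter and grows in 40 µg/ml kanamycin; loss of luminescence reflects streptokinase promoter inhibition or plain growth inhibition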
Mdm2-MdmX conf = confirmation of human Mdm2/MdmX interaction inhibitors; shares compounds with Mdm2 MdmX PPI; Mdm2-MdmX binding, luminescent assay; inhibition, % at 8 µM; 10,000 tested, 55% active; AID 489028; in the data active = inhibition above about 40%
Full FLuc ctr = inhibits full-length luciferase, flagging false Mdm2/MdmX hits; 6,200 tested, 77% active; inhibition, % at 8 µM; shares compounds with Mdm2 MdmX PPI; SaOS-2 full-length luciferase counterscreen, luminescence; AID 504607;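 active = mean inhibition at 8 µM reaching about 37%, which flags the compound as non-specific, limit read from the data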;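 also: p53-null SaOS-2 cells with luciferase driven by a doxycycline-inducible promoter; compound on cells about two nights before reading with doxycycline added after day one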
Numbers stand for hits; . = inactive; ? = inconclusive; / = not tested or not shown. This is a sample that favours compounds with a hit; in the whole collection about 5.7% have one here.

SMILES | Mdm2 MdmX PPI | CSC inhib | T cruzi repl | Beta apoptosis | Calb FLC | SKKanGAS inh | Mdm2-MdmX conf | Full FLuc ctr
CCCCC(=O)NNC(=S)NC(=O)c1ccc([N+](=O)[O-])cc1 | . | . | . | . | ? | . | / | /
CC(C)N(CC(=O)Nc1ccc(Cl)cc1C(F)(F)F)C(=O)CCl | 63.1 | . | 82.6 | . | . | . | . | /
CCCCCc1cc(=O)oc2c(C(CCN3CCCC3)c3cc(OC)c(OC)c(OC)c3)c(OC)cc(OC)c12 (stereo not drawn) | 100 | . | . | . | . | . | 62 | 39
COC(=O)c1ccc(COC(=O)[C@@H]2CC(O)CN2S(=O)(=O)c2ccccc2[N+](=O)[O-])cc1 (stereo partly drawn) | . | . | . | . | . | . | / | /
CCOc1cc(CNCCO)cc(Br)c1OCc1ccccc1 | . | . | . | . | . | . | / | /
CSCCC(NC(=O)/C(=C/c1ccco1)NC(=O)c1ccco1)C(=O)O (stereo not drawn) | . | . | . | / | . | . | / | /
Cc1cc2cc(C)c(NCCNC(=O)c3ccccc3)nc2cc1C | . | . | . | . | . | . | / | /
Cc1cnc(NC(=O)C2CC(=O)N(c3ccc4c(c3)OCCO4)C2)s1 (stereo not drawn) | . | . | / | . | / | / | / | /
CC1(NC(=O)Cc2c(Cl)cccc2Cl)CCS(=O)(=O)C1 (stereo not drawn) | . | / | / | . | / | / | / | /
O=C(/C=C/c1ccc2c(c1)OCO2)Nc1nncs1 | . | . | . | / | . | . | / | /
COc1ccc(NC(=O)NNC(=O)c2ccc(Cl)cc2Cl)cc1OC | . | . | . | . | . | . | / | /
Cc1cc(C)cc(NC(=O)CSc2nnc(-c3cc(C)[nH]n3)n2N)c1 | . | . | . | . | . | . | / | /
CCc1ccc(-c2cc(C)no2)cc1S(=O)(=O)N1CCN(c2ccccc2OC)CC1 | . | . | . | . | . | . | / | /
Cc1cc(Br)ccc1OCCOCCN1CCCC1 | . | . | . | / | . | . | / | /
CC(=O)Nc1ccc(NC(=O)CSc2nnc(NC(=O)C3CC(=O)N(c4ccc(F)cc4)C3)s2)cc1 (stereo not drawn) | . | . | . | . | . | . | / | /
CN(C)CCCn1c(=O)n(C2CCCCC2)c(=O)c2c3c(sc21)CCCCC3 | 89.7 | . | . | . | . | . | 72.2 | 66.1
O=C(CSc1nc2nc(-c3cccs3)cc(C(F)(F)F)c2c(=O)[nH]1)Nc1ccc(F)c(F)c1 | 73.9 | 104.1 | . | . | . | 88.4 | 46.4 | 80.4
COc1ccc(-c2cc(-c3cccnc3)c(C#N)c(N)n2)cc1 | 72.7 | . | . | . | . | . | . | /
COc1ccccc1/C=C/C1(C(=O)NC2CCCC2)CC(=O)N1c1ccc(F)cc1 (stereo not drawn) | 70 | ? | . | . | . | . | 89 | 49
COC(=O)[C@@]1(Cc2ccccc2)[C@H]2C(=O)N(Cc3ccccc3)C(=O)[C@H]2[C@H]2CN=C(SCc3ccccc3)N21 | 89 | / | / | / | / | / | 86 | .
CCc1ccc(NC(=S)/N=C(\N)Nc2nc(C)c3cc(CC)ccc3n2)cc1 | 63.3 | . | . | . | . | . | 59.9 | 59.5
O=c1cc(-c2ccc(Cl)cc2)oc(=O)[nH]1 | . | . | . | . | . | . | / | /
COc1ccc(O)c(/C=N/Nc2nc(Nc3ccccc3)nc(-n3nc(C)cc3C)n2)c1 | 75 | 92 | . | 96 | . | 103 | 44 | 84
Cc1c(C(=O)N/N=C/c2c(O)ccc3ccccc23)nnn1-c1nonc1N | 67 | / | . | 86 | . | ? | 81 | 52
Nc1ccccc1C#CC(=O)c1ccccc1 | 96 | . | ? | 91 | ? | . | 63 | 55
SMILES | Mdm2 MdmX PPI | CSC inhib | T cruzi repl | Beta apoptosis | Calb FLC | SKKanGAS inh | Mdm2-MdmX conf | Full FLuc ctr
CC(=O)c1cccc(NC(=O)c2ccc([N+](=O)[O-])o2)c1 | . | . | . | . | . | . | / | /
Cc1ccc(N2C(=O)c3cccc4c(N5CCN(C)CC5)ccc(c34)C2=O)c2cccnc12 | 66.0 | . | . | . | . | . | 65.0 | 56.5
O=C(c1ccc2n[nH]nc2c1)N1CCN(c2ccc(C(F)(F)F)cn2)CC1 | . | / | / | . | / | / | / | /
CC(NC(=O)/C(C#N)=C1\N=C(NC(=O)c2ccco2)c2ccccc21)c1ccccc1 (stereo not drawn) | 66.8 | . | . | . | . | . | . | /
FC(F)(F)c1cnc(NNC(=S)Nc2ccccc2Cl)c(Cl)c1 | 86 | . | . | 112 | ? | . | . | /
CCOc1ccc(/C=C/C(O)=C2/C(=O)NC3(C)CC2c2ccccc2O3)cc1OC (stereo not drawn) | 83.1 | . | . | . | . | . | 89.7 | .
COc1ccc2nc(N/C(N)=N/C(=S)Nc3ccc(C)c(C)c3)nc(C)c2c1 | 55.9 | . | . | . | . | . | 53.0 | 55.8
Cc1nc([N+](=O)[O-])c(Br)n1CC(=O)c1ccccc1 | . | . | . | . | . | . | / | /
Cc1nc2ccccn2c1-c1csc(Nc2ccc(C(=O)O)cc2)n1 | 53 | . | . | . | . | . | 54 | 63
CCOc1ccccc1C1C2=C(COC2=O)Nc2cc3c(cc21)OCO3 (stereo not drawn) | 69 | . | . | . | 83 | . | 57 | 65
O=C(NC(CSCc1ccccc1)C(=O)N/N=C/c1ccc(O)cc1O)c1ccc([N+](=O)[O-])cc1 (stereo not drawn) | 65 | 105 | . | 78 | . | 71 | 74 | .
Cc1ccc(NC(=O)Cc2nc(-c3c[nH]c(C(=O)N4CCCC4)c3)cs2)c(C)c1 | . | / | / | . | / | / | / | /
CN1CC2=Cc3ccccc3OC23Oc2ccccc2C=C3C1 | 58.7 | . | . | / | . | . | . | /
COc1cccc(NC(=O)N2CCC(NC(=O)C(Cc3ccccc3F)NC(C)=O)CC2)c1 (stereo not drawn) | . | . | . | . | . | . | / | /
C/C(=N/NC(=O)c1ccc(C)s1)c1cccc(NC(=O)COc2ccc(Cl)cc2C)c1 | 88.8 | . | . | . | . | . | . | /
Cc1ccc(C(=O)NCCNc2nc3cc(C)c(C)cc3cc2C)cc1 | 65 | . | . | . | . | . | . | /
C=CC(=O)N1CCCC(Nc2nc(Nc3ccc(N(C)C(=O)CC)cc3C)nc3nc[nH]c23)C1 (stereo not drawn) | . | / | / | . | / | / | / | /
